Drawing on ChEMBL document CHEMBL1129036, “Bisindolylmaleimides linked to DNA minor groove binding lexitropsins: synthesis, inhibitory activity against topoisomerase I, and biological evaluation” (J Med Chem, 1996), this text covers CC50, inhibition and Change for 1 compound.

≈ marks a conversion by molar mass, not a printed value.

Series [1] in a line: In vitro cytotoxicity against KB cancer cell line (ATCC CCL 17). It counts as cell-based. The note with it: human, KB cancer cells (ATCC CCL 17); read-out: TD50 (the source's name). The method in brief:
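KB cells grown in Eagle's MEM with 10% calf serum, 37 °C, humidified 5% CO₂. Seeded at 3 × 10³ cells/mL, cultured 24 h, then compound added in triplicate at several concentrations for 3 days. TD50 is the concentration giving 50% reduction in cell count; average of ≥3 determinations.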

Series [2] has as its target T1, DNA topoisomerase 1 (Homo sapiens) (UniProt P11387).
T1 sequence (whole entry): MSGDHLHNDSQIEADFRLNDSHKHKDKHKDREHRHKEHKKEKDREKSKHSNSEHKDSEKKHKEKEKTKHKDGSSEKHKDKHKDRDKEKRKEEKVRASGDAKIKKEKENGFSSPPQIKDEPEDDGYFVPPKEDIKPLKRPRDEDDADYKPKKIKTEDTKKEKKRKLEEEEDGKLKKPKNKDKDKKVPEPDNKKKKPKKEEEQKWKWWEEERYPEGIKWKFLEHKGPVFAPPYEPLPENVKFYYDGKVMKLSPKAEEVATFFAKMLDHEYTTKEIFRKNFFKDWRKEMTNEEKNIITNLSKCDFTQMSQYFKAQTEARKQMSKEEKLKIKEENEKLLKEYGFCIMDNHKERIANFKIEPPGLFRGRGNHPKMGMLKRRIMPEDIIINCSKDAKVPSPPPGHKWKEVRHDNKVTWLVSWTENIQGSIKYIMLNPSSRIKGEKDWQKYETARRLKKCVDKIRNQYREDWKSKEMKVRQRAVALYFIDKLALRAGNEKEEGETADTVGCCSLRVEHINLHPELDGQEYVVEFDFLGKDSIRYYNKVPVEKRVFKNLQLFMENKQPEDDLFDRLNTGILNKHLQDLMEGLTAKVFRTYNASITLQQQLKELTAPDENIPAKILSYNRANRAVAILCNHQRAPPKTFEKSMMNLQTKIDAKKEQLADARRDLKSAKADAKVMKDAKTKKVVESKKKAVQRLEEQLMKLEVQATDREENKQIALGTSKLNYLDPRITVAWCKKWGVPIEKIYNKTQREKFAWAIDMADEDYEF
Put plainly: Topoisomerase I DNA relaxation activity was evaluated by Agarose Gel Electrophoresis test at concentration 100 uM. As to conditions: Escherichia coli. The method in brief: (§1)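 Relaxation of 0.25 µg supercoiled pBR322 DNA by 0.5 unit topoisomerase I, 30 min at 37 °C with ligand (25–250 µM), final volume 10 µL. SDS-containing loading buffer added, further 30 min at 37 °C. Agarose gel run overnight, stained with ethidium bromide (0.5 µg/mL), photographed. Percent supercoiled DNA remaining by laser densitometry, scored in bands (<10% to 75–100%).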

In series [3] the target is T1, DNA topoisomerase 1 (Homo sapiens). Kind of series: Topoisomerase I DNA relaxation activity was evaluated by Fluorescence assay using Ethidium Bromide before heat denaturation of pBR322 DNA at concentration 50 uM. As to conditions: Escherichia coli. The method in brief:
(§2)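 0.25 µg pBR322 DNA with ligand plus topoisomerase I (0.5 unit), 30 min at 37 °C. Then ethidium bromide buffer added (0.5 µg/mL EtBr, 20 mM K₃PO₄, 0.5 mM EDTA, pH 12). Fluorescence read at ex 525/em 600 nm before and after heat denaturation of DNA; percent change vs control.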

Series [4] shares this target. Put plainly: Topoisomerase I DNA relaxation activity was evaluated by Agarose Gel Electrophoresis test at concentration 50 uM. The note with it: Escherichia coli. The method in brief: as §1
For series [5] the target is unchanged. Kind of series: Topoisomerase I […] was evaluated by Fluorescence assay using Ethidium Bromide before heat denaturation of pBR322 DNA at concentration 250 uM. The note with it: Escherichia coli. The method in brief:
(§3)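 0.25 µg pBR322 DNA incubated with ligand alone, no enzyme, 30 min at 37 °C. Ethidium bromide buffer added (0.5 µg/mL EtBr, 20 mM K₃PO₄, 0.5 mM EDTA, pH 12). Fluorescence measured at ex 525/em 600 nm before and after heat denaturation of DNA; percent change vs control.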

The target is the same in series [6]. As to conditions: Escherichia coli; at 25 µM.
For series [7] the target is unchanged. Put plainly: Topoisomerase I DNA relaxation activity was evaluated by Agarose Gel Electrophoresis test at concentration 25 uM. The note with it: Escherichia coli; at 25 µM. The method in brief:
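0.25 µg supercoiled pBR322 DNA and 0.5 unit topoisomerase I incubated with ligand for 30 min at 37 °C (10 µL final). Equal volume loading buffer with SDS added, a further 30 min at 37 °C, agarose gel run overnight, ethidium bromide stained. Supercoiled DNA remaining quantified by laser densitometry of the photographed gel. Scored as % inhibition bands (<10% to 75-100%).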

For series [8] the target is unchanged. Put plainly: Topoisomerase I […] was evaluated by Fluorescence assay using Ethidium Bromide after heat denaturation of pBR322 DNA at concentration 100 uM. As to conditions: Escherichia coli. The method in brief: as §3
Series [9] shares this target. Put plainly: Topoisomerase I DNA relaxation activity was evaluated by Fluorescence assay using Ethidium Bromide before heat denaturation of pBR322 DNA at concentration 250 uM. As to conditions: Escherichia coli. The method in brief: as §2
The target is the same in series [10]. Put plainly: Topoisomerase I […] was evaluated by Fluorescence assay using Ethidium Bromide after heat denaturation of pBR322 DNA at concentration 250 uM. As to conditions: Escherichia coli. The method in brief: as §3
The target is the same in series [11]. Put plainly: Topoisomerase I DNA relaxation activity was evaluated by Fluorescence assay using Ethidium Bromide after heat denaturation of pBR322 DNA at concentration 50 uM. As to conditions: Escherichia coli. The method in brief: as §2
Series [12] has the same target. Kind of series: Topoisomerase I DNA relaxation activity was evaluated by Agarose Gel Electrophoresis test at concentration 250 uM. As to conditions: Escherichia coli. The method in brief:
as §1

Series [13] shares this target. Kind of series: Topoisomerase I DNA relaxation activity was evaluated by Fluorescence assay using Ethidium Bromide before heat denaturation of pBR322 DNA at concentration 100 uM. As to conditions: Escherichia coli. The method in brief:
as §2

Series [14] has the same target. Put plainly: Topoisomerase I […] was evaluated by Fluorescence assay using Ethidium Bromide after heat denaturation of pBR322 DNA at concentration 25 uM. The note with it: Escherichia coli; at 25 µM. The method in brief:
(§4)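 0.25 µg pBR322 DNA incubated with ligand for 30 min at 37 °C without topoisomerase I (DNA and compound only). Ethidium bromide buffer then added (0.5 µg/mL ethidium bromide, 20 mM K₃PO₄, 0.5 mM EDTA, pH 12). Fluorescence read at excitation 525 nm and emission 600 nm, before and after heat denaturation of the DNA. Reported as percent change from control.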

Series [15] has the same target. Put plainly: Topoisomerase I […] was evaluated by Fluorescence assay using Ethidium Bromide after heat denaturation of pBR322 DNA at concentration 50 uM. The note with it: Escherichia coli. The method in brief:
as §3

Series [16] has the same target. Kind of series: Topoisomerase I […] was evaluated by Fluorescence assay using Ethidium Bromide before heat denaturation of pBR322 DNA at concentration 50 uM. As to conditions: Escherichia coli. The method in brief: as §3
Series [17] shares this target. Put plainly: Topoisomerase I […] was evaluated by Fluorescence assay using Ethidium Bromide before heat denaturation of pBR322 DNA at concentration 25 uM. The note with it: Escherichia coli; at 25 µM. The method in brief: as §4
The target is the same in series [18]. Kind of series: Topoisomerase I […] was evaluated by Fluorescence assay using Ethidium Bromide before heat denaturation of pBR322 DNA at concentration 100 uM. As to conditions: Escherichia coli. The method in brief:
as §3

The target is the same in series [19]. The note with it: Escherichia coli; at 25 µM. The source holds these as a separate data set.
Series [20] shares this target. Kind of series: Topoisomerase I DNA relaxation activity was evaluated by Fluorescence assay using Ethidium Bromide after heat denaturation of pBR322 DNA at concentration 250 uM. The note with it: Escherichia coli. The method in brief: as §2
For series [21] the target is unchanged. Kind of series: Topoisomerase I DNA relaxation activity was evaluated by Fluorescence assay using Ethidium Bromide after heat denaturation of pBR322 DNA at concentration 100 uM. As to conditions: Escherichia coli. The method in brief:
as §2

With `COC(=O)c1cc(NC(=O)Cn2cc(C3=C(c4c[nH]c5ccccc45)C(=O)NC3=O)c3ccccc32)cn1C`, the CC50 in series [1] amounted to 53.2 µg/mL (≈ 102 µM). In addition, the inhibition in series [2], in series [4], in [7] and in [12] was 0% in each case. The Change turned out to be 1% in series [3]; 2% in [5]; 18% in [6]; 14% in series [8]; 1% in series [9]; 17% in series [10]. Further, the Change was 18% in series [11]; 3% in series [13]; 15% in series [14]; 12% in series [15]; 3% in series [16]; 2% in series [17]. In addition, the Change in [18] turned out to be 6%; in [19] it was 1%; in [20], 9%; in series [21] it was 12%.

In general, inhibition refers to the drop in the measured response relative to a control, in per cent. Low readings indicate a response near the control, high ones a response far below the control.
